Laboratory results taken from ChEMBL document CHEMBL1140994, “Ranking the selectivity of PubChem screening hits by activity-based protein profiling: MMP13 as a case study” (Bioorg Med Chem, 2009).
Activity calls are given as the source filed them. No cut-off for these calls is given here.

Experiments:
Neutrophil collagenase [1] = biological target: T1, Neutrophil collagenase (Homo sapiens, UniProt P22894); assay: Inhibition of human recombinant MMP8 at 200 uM by HxBPyne probe-based competitive activity based protein profiling assay in presence of 5 uM HxBpane competitor
In short: (§1)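 Recombinant enzyme at 0.5 μM final in mouse liver soluble proteome (1 mg protein/mL in PBS). HxBPyne probe cocktail 0.5 μM total final, with inhibitor 200 μM or DMSO. Preincubated 30 min on ice, then UV 365 nm for 1 h on ice. Rhodamine-azide click chemistry, 1 h RT in dark. SDS-PAGE with in-gel fluorescence; band intensity given as % of DMSO control.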
Target sequence in this assay (P22894 101-467 limits assumed): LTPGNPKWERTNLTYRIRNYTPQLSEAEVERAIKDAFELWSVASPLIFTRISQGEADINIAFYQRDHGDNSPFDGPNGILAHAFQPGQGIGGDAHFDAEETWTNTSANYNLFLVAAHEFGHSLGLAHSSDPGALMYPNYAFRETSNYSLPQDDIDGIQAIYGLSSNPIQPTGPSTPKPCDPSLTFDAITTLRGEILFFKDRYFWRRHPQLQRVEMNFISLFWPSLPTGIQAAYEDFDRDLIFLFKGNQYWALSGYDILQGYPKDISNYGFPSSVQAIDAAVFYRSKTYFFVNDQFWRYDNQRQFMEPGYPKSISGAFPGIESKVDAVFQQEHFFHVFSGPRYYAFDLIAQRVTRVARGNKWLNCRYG

[2] = biological target: T2, A disintegrin and metalloproteinase with thrombospondin motifs 5 (Homo sapiens) (UniProt Q9UNA0); assay: Inhibition of human recombinant ADAMTS5 at 200 uM by HxBPyne probe-based competitive activity based protein profiling assay in presence of 5 uM HxBpane competitor; in short: as §1
T2 sequence (whole entry): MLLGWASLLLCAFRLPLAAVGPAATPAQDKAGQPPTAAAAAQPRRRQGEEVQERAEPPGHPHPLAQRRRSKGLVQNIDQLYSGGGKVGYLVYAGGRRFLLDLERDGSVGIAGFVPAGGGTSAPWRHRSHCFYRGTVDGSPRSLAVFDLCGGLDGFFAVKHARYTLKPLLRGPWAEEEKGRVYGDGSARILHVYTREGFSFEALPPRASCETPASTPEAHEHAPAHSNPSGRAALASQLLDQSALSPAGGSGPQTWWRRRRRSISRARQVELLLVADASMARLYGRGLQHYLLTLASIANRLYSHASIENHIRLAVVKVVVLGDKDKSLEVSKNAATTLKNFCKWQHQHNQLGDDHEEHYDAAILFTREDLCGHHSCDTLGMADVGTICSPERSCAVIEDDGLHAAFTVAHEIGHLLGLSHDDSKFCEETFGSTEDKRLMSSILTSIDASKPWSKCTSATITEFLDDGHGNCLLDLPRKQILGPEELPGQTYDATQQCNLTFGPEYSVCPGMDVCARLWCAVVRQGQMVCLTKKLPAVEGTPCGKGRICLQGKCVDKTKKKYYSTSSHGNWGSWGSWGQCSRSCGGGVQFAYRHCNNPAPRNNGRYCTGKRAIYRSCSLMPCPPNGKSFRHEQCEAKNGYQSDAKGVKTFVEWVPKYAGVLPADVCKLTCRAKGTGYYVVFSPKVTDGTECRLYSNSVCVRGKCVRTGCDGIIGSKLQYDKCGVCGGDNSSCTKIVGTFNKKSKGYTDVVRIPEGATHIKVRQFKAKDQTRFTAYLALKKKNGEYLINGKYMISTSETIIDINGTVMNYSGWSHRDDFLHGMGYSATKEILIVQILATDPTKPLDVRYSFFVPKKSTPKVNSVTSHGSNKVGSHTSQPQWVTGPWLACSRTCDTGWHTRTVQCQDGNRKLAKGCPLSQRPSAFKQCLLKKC

[3] = biological target: T3, Stromelysin-3 (Homo sapiens) (UniProt P24347); assay: Inhibition of human recombinant MMP11 at 200 uM by HxBPyne probe-based competitive activity based protein profiling assay in presence of 5 uM HxBpane competitor; in short: as §1
T3 sequence (whole entry): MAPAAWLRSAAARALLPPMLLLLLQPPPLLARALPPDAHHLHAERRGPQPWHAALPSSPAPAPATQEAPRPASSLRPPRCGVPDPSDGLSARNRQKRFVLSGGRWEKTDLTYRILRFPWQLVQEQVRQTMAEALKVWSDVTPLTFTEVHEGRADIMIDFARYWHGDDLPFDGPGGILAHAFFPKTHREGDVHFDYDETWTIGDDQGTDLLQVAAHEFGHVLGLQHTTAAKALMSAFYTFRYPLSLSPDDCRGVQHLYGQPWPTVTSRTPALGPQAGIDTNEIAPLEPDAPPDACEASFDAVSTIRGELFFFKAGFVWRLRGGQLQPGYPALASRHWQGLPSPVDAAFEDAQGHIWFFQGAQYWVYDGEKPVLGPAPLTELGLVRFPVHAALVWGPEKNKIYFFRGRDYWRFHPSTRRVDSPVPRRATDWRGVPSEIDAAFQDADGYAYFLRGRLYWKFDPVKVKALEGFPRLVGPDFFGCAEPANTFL

[4] = biological target: Matrix metalloproteinase-16 (Homo sapiens) (UniProt P51512); assay: Inhibition of human recombinant MMP16 at 200 uM by HxBPyne probe-based competitive activity based protein profiling assay in presence of 5 uM HxBpane competitor; in short: as §1
[5] = biological target: Matrix metalloproteinase-24 (Homo sapiens) (UniProt Q9Y5R2); assay: Inhibition of human recombinant MMP24 at 200 uM by HxBPyne probe-based competitive activity based protein profiling assay in presence of 5 uM HxBpane competitor; in short: as §1
[6] = biological target: 72 kDa type IV collagenase (Homo sapiens) (UniProt P08253); assay: Inhibition of human recombinant MMP2 at 200 uM by HxBPyne probe-based competitive activity based protein profiling assay in presence of 5 uM HxBpane competitor; in short: as §1
Collagenase 3 [7] = biological target: T4, Collagenase 3 (Homo sapiens, UniProt P45452); assay: Inhibition of human recombinant MMP13 by HxBPyne probe-based competitive activity based protein profiling assay
[8] = biological target: Stromelysin-1 (Homo sapiens) (UniProt P08254); assay: Inhibition of human recombinant MMP3 at 200 uM by HxBPyne probe-based competitive activity based protein profiling assay in presence of 5 uM HxBpane competitor; in short: as §1
[9] = biological target: Stromelysin-2 (Homo sapiens) (UniProt P09238); assay: Inhibition of human recombinant MMP10 at 200 uM by HxBPyne probe-based competitive activity based protein profiling assay in presence of 5 uM HxBpane competitor; in short: as §1
[10] = biological target: Matrix metalloproteinase-15 (Homo sapiens) (UniProt P51511); assay: Inhibition of human recombinant MMP15 at 200 uM by HxBPyne probe-based competitive activity based protein profiling assay in presence of 5 uM HxBpane competitor; in short: as §1
[11] = biological target: Macrophage metalloelastase (Homo sapiens) (UniProt P39900); assay: Inhibition of human recombinant MMP12 at 200 uM by HxBPyne probe-based competitive activity based protein profiling assay in presence of 5 uM HxBpane competitor; in short: as §1
Collagenase 3 [12] = biological target: T4, Collagenase 3; assay: Inhibition of human recombinant MMP13 by fluorogenic substrate assay
[13] = biological target: Matrix metalloproteinase-14 (Homo sapiens) (UniProt P50281); assay: Inhibition of human recombinant MMP14 at 200 uM by HxBPyne probe-based competitive activity based protein profiling assay in presence of 5 uM HxBpane competitor; in short: as §1
[14] = biological target: T5, Matrix metalloproteinase-9 (Homo sapiens, UniProt P14780); assay: Inhibition of human recombinant MMP9 by fluorogenic substrate assay
In short: (§2)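 Enzyme (MMP8 6 nM, MMP9 2 nM, MMP13 1.5 nM final) preincubated with inhibitor 30 min in 50 mM HEPES pH 7.5, 10 mM CaCl2, 0.05% Brij-35, at RT. Mca-PLGL-Dpa-AR-NH2 added at 5 μM; fluorescence (ex 328/em 393 nm) read each minute for 10 min. Initial rates by linear least squares; IC50 from variable-slope sigmoidal fit. Triplicate; mean with 95% CI.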

Neutrophil collagenase [15] = biological target: T1, Neutrophil collagenase; assay: Inhibition of human recombinant MMP8 by fluorogenic substrate assay; in short: as §2
Target sequence in this assay (P22894 whole entry): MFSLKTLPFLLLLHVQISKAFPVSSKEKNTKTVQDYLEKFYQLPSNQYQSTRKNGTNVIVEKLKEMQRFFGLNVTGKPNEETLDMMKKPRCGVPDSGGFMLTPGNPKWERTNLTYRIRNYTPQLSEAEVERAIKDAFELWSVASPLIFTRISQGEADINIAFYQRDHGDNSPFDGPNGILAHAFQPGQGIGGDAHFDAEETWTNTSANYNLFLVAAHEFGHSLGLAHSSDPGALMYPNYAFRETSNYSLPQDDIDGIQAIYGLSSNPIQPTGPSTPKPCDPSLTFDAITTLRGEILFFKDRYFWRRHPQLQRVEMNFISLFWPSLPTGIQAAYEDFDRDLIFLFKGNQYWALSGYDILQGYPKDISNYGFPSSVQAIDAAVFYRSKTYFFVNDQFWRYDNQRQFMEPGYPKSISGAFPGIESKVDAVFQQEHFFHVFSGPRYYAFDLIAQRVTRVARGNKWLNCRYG

[16] = biological target: T6, Disintegrin and metalloproteinase domain-containing protein 8 (Homo sapiens) (UniProt P78325); assay: Inhibition of human recombinant ADAM8 at 200 uM by HxBPyne probe-based competitive activity based protein profiling assay in presence of 5 uM HxBpane competitor; in short: as §1
T6 sequence (whole entry): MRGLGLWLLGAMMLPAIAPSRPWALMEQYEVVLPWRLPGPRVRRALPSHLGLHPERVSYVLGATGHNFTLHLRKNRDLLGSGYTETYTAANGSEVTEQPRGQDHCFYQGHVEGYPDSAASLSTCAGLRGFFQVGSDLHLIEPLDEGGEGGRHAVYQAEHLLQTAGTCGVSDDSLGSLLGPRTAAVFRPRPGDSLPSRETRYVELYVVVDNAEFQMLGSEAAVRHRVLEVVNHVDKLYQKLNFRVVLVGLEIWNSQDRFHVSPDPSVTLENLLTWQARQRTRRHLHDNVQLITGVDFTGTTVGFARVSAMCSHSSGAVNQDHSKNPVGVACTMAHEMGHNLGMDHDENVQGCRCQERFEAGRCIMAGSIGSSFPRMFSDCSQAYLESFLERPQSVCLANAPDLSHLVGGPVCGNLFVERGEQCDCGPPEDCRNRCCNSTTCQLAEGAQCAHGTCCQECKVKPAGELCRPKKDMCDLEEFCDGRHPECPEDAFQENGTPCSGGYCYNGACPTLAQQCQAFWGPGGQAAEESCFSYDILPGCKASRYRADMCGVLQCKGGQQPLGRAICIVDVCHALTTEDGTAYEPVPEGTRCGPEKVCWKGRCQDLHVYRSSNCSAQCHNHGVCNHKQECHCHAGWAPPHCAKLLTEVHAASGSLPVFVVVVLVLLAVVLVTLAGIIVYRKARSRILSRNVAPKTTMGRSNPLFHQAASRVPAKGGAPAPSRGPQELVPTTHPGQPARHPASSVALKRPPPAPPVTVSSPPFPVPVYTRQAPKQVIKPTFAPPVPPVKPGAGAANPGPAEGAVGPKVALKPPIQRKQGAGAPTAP

[17] = biological target: T5, Matrix metalloproteinase-9; assay: Inhibition of human recombinant MMP9 at 200 uM by HxBP-Rh probe-based competitive activity based protein profiling assay in presence of 200 uM HxBP-alkyne
In short: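 Enzyme 0.5 μM final, in PBS (ADAMTS4, neprilysin) or in 1 mg/mL mouse liver soluble proteome (MMP9). HxBP-Rh probe 0.5 μM final with 200 μM inhibitor or DMSO. Preincubated 30 min on ice, UV 365 nm 1 h on ice. Deglycosylated with PNGase F, then SDS-PAGE with fluorescence scanning. Activity given relative to DMSO control.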

T5 sequence (P14780 whole entry): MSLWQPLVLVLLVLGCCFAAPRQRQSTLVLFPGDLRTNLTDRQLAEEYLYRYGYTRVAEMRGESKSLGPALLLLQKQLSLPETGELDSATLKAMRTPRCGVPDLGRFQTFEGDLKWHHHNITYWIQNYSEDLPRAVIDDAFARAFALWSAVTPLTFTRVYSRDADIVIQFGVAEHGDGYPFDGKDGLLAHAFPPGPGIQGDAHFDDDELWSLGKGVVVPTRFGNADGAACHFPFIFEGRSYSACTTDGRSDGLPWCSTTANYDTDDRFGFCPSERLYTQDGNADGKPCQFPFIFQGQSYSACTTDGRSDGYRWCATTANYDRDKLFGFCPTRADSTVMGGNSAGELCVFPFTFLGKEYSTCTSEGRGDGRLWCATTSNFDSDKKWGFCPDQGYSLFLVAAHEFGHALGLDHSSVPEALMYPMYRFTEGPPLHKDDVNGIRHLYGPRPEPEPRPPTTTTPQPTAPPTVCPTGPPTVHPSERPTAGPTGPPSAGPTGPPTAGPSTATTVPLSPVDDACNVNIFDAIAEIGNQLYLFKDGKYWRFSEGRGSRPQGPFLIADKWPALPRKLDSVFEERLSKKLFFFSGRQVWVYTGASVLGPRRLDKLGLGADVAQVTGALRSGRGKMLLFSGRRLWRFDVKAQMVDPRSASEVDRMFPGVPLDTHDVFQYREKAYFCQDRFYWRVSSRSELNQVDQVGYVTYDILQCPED
Chain of Macrophage metalloelastase (Homo sapiens) (P39900 106-470 limits assumed): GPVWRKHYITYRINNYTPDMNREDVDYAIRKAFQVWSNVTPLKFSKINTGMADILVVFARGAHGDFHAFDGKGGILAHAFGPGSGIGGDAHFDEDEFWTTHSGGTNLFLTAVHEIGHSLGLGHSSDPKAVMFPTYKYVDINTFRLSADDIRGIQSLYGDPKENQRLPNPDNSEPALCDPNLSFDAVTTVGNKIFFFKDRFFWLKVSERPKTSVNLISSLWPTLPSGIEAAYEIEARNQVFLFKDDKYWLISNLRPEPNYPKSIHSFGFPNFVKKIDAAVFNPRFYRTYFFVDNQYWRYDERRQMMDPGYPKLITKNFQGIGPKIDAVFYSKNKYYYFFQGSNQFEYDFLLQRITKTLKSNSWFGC
Chain of 72 kDa type IV collagenase (Homo sapiens) (P08253 110-660 limits assumed): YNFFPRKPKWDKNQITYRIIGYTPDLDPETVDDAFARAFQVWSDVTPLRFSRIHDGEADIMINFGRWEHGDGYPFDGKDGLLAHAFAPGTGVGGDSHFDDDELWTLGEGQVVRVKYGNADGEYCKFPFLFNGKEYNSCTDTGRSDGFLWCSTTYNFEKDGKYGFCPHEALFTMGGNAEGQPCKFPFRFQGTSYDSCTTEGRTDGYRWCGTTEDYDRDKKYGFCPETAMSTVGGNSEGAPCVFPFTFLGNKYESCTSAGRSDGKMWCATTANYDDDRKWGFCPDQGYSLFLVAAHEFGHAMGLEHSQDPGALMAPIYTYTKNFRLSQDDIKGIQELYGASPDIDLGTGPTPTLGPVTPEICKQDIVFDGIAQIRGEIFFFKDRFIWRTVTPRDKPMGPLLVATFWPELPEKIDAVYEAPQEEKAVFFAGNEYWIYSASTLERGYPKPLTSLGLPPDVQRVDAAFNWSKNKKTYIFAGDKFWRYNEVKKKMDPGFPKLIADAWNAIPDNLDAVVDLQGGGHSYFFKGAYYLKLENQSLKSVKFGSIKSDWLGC
Chain of Stromelysin-1 (Homo sapiens) (P08254 100-477 limits assumed): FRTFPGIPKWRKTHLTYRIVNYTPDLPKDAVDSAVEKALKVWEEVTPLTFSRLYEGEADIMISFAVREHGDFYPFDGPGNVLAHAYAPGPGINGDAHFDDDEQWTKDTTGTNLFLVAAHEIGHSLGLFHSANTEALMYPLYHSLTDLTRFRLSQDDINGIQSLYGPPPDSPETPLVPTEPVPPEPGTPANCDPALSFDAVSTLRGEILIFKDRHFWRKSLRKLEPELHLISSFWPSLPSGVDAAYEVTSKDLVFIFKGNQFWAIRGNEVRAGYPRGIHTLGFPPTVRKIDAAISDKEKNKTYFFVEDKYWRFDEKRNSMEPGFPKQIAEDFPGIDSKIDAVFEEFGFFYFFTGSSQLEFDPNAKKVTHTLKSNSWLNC
Chain of Stromelysin-2 (Homo sapiens) (P09238 99-476 limits assumed): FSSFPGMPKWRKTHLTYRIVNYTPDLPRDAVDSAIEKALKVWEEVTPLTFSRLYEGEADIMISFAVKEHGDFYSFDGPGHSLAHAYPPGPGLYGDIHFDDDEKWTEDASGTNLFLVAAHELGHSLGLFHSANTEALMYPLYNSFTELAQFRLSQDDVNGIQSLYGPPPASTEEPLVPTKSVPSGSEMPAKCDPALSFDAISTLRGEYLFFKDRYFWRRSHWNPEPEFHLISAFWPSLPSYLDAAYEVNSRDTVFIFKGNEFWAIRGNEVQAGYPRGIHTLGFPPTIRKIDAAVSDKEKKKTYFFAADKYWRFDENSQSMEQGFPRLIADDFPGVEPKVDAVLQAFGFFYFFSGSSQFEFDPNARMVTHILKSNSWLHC
Chain of Matrix metalloproteinase-16 (Homo sapiens) (P51512 whole entry): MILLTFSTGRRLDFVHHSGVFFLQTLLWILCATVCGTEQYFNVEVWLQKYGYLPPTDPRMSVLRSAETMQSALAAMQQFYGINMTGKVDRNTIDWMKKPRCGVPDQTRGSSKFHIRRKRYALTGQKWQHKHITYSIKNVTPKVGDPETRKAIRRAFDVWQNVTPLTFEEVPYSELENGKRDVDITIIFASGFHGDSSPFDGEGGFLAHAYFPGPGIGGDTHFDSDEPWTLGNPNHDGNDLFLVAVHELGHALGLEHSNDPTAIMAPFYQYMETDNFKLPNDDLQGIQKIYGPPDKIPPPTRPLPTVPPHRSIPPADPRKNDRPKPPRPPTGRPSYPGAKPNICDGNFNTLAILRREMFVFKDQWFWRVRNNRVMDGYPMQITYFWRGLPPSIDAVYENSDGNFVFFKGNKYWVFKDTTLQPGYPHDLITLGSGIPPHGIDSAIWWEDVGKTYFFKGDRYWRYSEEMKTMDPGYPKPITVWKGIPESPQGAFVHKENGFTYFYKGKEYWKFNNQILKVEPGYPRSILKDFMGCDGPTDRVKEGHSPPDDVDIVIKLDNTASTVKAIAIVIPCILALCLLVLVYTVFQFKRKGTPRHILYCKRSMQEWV
Chain of Matrix metalloproteinase-24 (Homo sapiens) (Q9Y5R2 whole entry): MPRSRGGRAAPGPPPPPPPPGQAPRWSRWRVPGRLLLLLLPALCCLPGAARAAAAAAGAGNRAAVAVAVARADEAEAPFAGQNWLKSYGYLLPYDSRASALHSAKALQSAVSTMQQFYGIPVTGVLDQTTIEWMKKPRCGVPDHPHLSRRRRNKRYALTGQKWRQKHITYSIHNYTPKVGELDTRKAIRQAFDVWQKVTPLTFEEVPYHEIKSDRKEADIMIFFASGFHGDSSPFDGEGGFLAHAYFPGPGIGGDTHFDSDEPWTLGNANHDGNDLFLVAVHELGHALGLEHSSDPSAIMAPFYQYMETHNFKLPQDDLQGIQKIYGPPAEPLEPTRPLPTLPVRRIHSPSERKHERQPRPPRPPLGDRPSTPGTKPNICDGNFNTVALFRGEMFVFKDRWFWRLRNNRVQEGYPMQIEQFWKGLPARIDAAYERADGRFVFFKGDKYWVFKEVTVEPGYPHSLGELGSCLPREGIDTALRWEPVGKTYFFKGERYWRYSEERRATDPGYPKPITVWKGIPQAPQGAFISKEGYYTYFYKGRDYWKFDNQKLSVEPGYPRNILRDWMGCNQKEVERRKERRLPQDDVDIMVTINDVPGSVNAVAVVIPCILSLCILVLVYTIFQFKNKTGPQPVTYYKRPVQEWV

| Activity (Neutrophil collagenase [1]) | Activity [2] | Activity [3] | Activity [4] | Activity [5] | Activity [6] | IC50 (Collagenase 3 [7]) [µM] | Activity [8] | Activity [9] | Activity [10] | Activity [11] | IC50 (Collagenase 3 [12]) [µM] | Activity [13] | IC50 [14] [µM] | IC50 (Neutrophil collagenase [15]) [µM] | Activity [16] | Activity [17] | SMILES |
| --- | --- | --- | --- | --- | --- | --- | --- | --- | --- | --- | --- | --- | --- | --- | --- | --- | --- |
| Active | Active | Active | Active | Active | Active | 13 | Active | Active | Active | Active | 0.28 | Active | 14 | 0.024 | – | – | O=C(O)CCC(NS(=O)(=O)c1ccc(-c2ccccc2)cc1)C(=O)O (stereo unspecified) |
| Active | – | – | – | – | Active | 27 | Active | Active | – | Active | 1.3 | – | 0.16 | 0.67 | Active | Active | CCCCCCOc1ccc(C(CC(=O)O)C(N)=O)cc1 (stereo unspecified) |
